# Published values from different studies.
# Target: Phosphatidylinositol 4-kinase beta (PI4KB, Homo sapiens, UniProt Q9UBF8)
Structure (SMILES),effect on,technique,concentration,remaining binding
Cc1c(C(=O)O)cc(-c2ccc(C3CCNCC3)cc2)c2ccc(-c3ccc(C(F)(F)F)cc3)cc12,cell-free assay,competition with immobilised ligand,1 µM,100%
CN(C)c1nccc(-c2cnn3ncccc23)n1,binding,,1 µM,58%
O=C(NCCCN1CCOCC1)c1ccc(Nc2nccc(-c3cc4ccccc4s3)n2)cc1,binding,competition with immobilised ligand,1 µM,45%
COc1cnc(Nc2cccc(S(N)(=O)=O)c2)nc1N1CCN(c2ccccc2)CC1,binding,competition with immobilised ligand,1 µM,53%
O=C(Nc1c[nH]nc1C(=O)NC1CCNCC1)c1cc(F)cc(F)c1,binding,competition with immobilised ligand,1 µM,100%
CNC(=O)[C@@H]1CC[C@@H](n2c(-c3ccc4cnccc4c3)nc3ccc(C(=O)NCc4cccc(C(N)=O)c4)cc32)C1,binding,competition with immobilised ligand,1 µM,96%
O=C(NCCCN1CCOCC1)c1ccc(Nc2ncc(Cl)c(-c3ccc(Cl)s3)n2)cc1,binding,competition with immobilised ligand,1 µM,100%
C[C@@H]1CCN(c2nccc(-c3cnn4ncccc34)n2)C1,binding,,1 µM,20%
CCOC(=O)c1cc2cc(-c3cc(C(=O)NCc4ccc(C(=O)O)cc4)nn3C)ccc2[nH]1,cell-free assay,competition with immobilised ligand,0.1 µM,79%
c1cncc(-c2cccc(Nc3nccc(NC4CCCCC4)n3)c2)c1,binding,competition with immobilised ligand,10 µM,1.1%
CN(C)c1nccc(-c2cnc3ncccn23)n1,binding,,1 µM,79%
c1ccc(N2CCN(Cc3nc4ccccc4[nH]3)CC2)nc1,cell-free assay,competition with immobilised ligand,1 µM,100%
COc1ncc2cc3ccccc3nc2c1C#N,cell-free assay,competition with immobilised ligand,5 µM,25%
CN(C)C(=O)Cn1cc(-c2nc([C@@](C)(c3ccc(-c4cnc(N)nc4)cc3)C3CC3)no2)cn1,cell-free assay,competition with immobilised ligand,1 µM,92%
CCN1CCN(Cc2ccc(C(=O)Nc3ccc(C)c(Oc4ccc5c(c4)CC(=O)N5)c3)cc2C(F)(F)F)CC1,binding,competition with immobilised ligand,1 µM,100%
CC(=O)C1=C(C)N(c2cccc(C(F)(F)F)c2)C(=O)N[C@@H]1c1ccc(C#N)nc1,cell-free assay,competition with immobilised ligand,1 µM,100%
Cc1cnn2ncc(-c3ccnc(N(C)C)n3)c2c1,binding,,1 µM,56%
Nc1ncc2c(n1)-c1c([nH]c3ccc(C#CC4CC4)cc13)CCCC2,binding,competition with immobilised ligand,1 µM,100%
c1cnn2ncc(-c3ccnc(N4CCC45COC5)n3)c2c1,binding,,1 µM,12%
O=C(c1ccc(Nc2ncc(Cl)c(-c3ccc(Cl)s3)n2)cc1)N1CCC(N2CCCC2)CC1,binding,competition with immobilised ligand,1 µM,100%
CNC(=O)Nc1ccc2c(c1)[C@@]1(CC2)OC(=O)N(CC(=O)N(Cc2ccc(F)cc2)[C@@H](C)C(F)(F)F)C1=O,cell-free assay,competition with immobilised ligand,1 µM,71%
N[C@H]1CCN(c2nccc(-c3cnn4ncccc34)n2)C1,binding,,1 µM,100%
